Assay results taken from ChEMBL document CHEMBL1153264, “(1,2,3-Triazol-4-yl)benzenamines: synthesis and activity against VEGF receptors 1 and 2” (Bioorg Med Chem Lett, 2009).
Activity calls are given as the source filed them. The calls are words filed in the database; no cut-off is given here.

Assays:
[1] = biological target: T1, Vascular endothelial growth factor receptor 2 (Homo sapiens, UniProt P35968); assay: Inhibition of VEGFR2 by HTRF assay in presence of 2 uM ATP
Method in brief: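 HTRF kinase assay with KDR enzyme (3–4 ng) and biotinylated pGAT substrate. ATP added to start, 45 min at RT. Stopped with EDTA/KF buffer plus Eu-cryptate anti-phosphotyrosine antibody, 2 h RT, then HTRF read. IC50 from 10-point log concentration curves, mean of at least two duplicate runs.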

[2] = biological target: Vascular endothelial growth factor receptor 1 (Homo sapiens, UniProt P17948); assay: Inhibition of VEGFR1 by HTRF assay
[3] = biological target: T1, Vascular endothelial growth factor receptor 2; assay: Inhibition of VEGF-induced phosphorylation of VEGFR2 by cell-based ELISA
[4] = biological target: Insulin-like growth factor 1 receptor (Homo sapiens) (UniProt P08069); assay: Inhibition of IGF1R at 10 uM
Chain of Insulin-like growth factor 1 receptor (Homo sapiens) (P08069 31-736 limits assumed): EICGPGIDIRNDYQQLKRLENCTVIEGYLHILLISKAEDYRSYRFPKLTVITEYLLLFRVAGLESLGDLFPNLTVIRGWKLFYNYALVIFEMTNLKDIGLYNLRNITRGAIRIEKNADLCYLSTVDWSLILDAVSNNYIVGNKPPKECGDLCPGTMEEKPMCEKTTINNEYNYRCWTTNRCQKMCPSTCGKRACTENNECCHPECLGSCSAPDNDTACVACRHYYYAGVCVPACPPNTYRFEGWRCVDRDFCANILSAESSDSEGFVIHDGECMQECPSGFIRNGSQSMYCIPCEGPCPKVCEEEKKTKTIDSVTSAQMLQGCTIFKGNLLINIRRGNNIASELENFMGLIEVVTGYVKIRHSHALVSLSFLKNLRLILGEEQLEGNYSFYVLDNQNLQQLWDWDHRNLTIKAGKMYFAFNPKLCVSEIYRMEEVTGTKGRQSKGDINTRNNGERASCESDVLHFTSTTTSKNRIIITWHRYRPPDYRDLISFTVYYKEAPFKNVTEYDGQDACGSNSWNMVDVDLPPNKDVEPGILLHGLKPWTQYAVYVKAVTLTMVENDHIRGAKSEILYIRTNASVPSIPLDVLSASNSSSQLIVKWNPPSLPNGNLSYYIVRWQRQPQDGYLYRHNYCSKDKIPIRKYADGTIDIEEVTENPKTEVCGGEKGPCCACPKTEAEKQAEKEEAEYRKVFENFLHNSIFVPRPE
Chain of Insulin-like growth factor 1 receptor (Homo sapiens) (P08069 741-1367 limits assumed): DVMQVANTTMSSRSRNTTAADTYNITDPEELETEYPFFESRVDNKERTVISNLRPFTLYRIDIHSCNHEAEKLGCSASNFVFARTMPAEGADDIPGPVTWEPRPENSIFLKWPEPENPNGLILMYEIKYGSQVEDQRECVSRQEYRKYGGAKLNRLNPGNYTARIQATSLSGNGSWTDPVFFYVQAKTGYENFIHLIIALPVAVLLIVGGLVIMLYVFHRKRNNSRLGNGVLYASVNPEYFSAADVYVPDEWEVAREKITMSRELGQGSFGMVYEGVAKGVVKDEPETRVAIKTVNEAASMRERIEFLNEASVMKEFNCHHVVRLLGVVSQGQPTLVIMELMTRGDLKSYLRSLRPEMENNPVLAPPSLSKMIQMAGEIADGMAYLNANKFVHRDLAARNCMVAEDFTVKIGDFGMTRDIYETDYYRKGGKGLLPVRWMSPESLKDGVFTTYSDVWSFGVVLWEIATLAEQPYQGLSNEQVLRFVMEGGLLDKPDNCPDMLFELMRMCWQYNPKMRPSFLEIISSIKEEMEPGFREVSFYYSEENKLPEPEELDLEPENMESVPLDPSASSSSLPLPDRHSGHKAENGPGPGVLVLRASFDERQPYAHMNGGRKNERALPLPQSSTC

[5] = biological target: Insulin receptor (Homo sapiens) (UniProt P06213); assay: Inhibition of IR at 10 uM
[6] = biological target: Fibroblast growth factor receptor 1 (Homo sapiens) (UniProt P11362); assay: Inhibition of FGFR1 at 10 uM
[7] = biological target: Receptor-type tyrosine-protein kinase FLT3 (Homo sapiens) (UniProt P36888); assay: Inhibition of Flt3 at 10 uM
[8] = biological target: Epidermal growth factor receptor (Homo sapiens) (UniProt P00533); assay: Inhibition of EGFR at 10 uM
Chain of Epidermal growth factor receptor (Homo sapiens) (P00533 whole entry): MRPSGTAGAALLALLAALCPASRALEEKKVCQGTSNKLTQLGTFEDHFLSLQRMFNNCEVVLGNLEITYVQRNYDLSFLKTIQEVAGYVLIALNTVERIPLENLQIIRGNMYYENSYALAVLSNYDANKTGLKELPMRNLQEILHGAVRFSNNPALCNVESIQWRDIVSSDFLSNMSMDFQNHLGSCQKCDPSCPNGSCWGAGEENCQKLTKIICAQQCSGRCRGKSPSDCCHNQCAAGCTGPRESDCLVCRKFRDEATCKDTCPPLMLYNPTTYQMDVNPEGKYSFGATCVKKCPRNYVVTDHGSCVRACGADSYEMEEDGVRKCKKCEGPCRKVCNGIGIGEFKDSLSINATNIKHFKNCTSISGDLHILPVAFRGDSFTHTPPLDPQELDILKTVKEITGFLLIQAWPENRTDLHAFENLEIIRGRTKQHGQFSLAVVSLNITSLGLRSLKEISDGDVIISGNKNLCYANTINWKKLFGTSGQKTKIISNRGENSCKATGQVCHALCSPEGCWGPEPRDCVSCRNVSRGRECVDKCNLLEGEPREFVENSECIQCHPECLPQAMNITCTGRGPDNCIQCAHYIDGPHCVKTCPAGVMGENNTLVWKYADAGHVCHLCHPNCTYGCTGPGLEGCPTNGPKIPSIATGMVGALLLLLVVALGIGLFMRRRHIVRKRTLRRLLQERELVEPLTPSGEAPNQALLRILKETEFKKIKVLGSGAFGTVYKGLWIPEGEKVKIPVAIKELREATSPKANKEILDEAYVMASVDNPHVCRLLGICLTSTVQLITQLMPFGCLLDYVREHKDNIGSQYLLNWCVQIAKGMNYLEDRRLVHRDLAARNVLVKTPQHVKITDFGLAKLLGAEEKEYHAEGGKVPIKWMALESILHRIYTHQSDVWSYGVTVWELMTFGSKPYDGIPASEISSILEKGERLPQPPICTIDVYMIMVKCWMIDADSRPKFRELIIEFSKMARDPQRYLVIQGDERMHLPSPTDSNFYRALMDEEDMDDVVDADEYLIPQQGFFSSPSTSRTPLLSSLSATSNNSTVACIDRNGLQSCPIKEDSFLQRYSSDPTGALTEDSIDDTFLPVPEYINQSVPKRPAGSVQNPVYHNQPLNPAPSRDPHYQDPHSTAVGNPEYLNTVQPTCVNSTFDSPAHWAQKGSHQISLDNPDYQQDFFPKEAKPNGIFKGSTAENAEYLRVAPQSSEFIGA

[9] = biological target: Receptor tyrosine-protein kinase erbB-2 (Homo sapiens) (UniProt P04626); assay: Inhibition of ErbB2 at 10 uM
[10] = biological target: Hepatocyte growth factor receptor (Homo sapiens) (UniProt P08581); assay: Inhibition of c-Met at 10 uM
[11] = biological target: Macrophage-stimulating protein receptor (Homo sapiens) (UniProt Q04912); assay: Inhibition of Ron at 10 uM
[12] = Inhibition of PKA at 10 uM
[13] = biological target: Glycogen synthase kinase-3 beta (Homo sapiens) (UniProt P49841); assay: Inhibition of GSK3-beta at 10 uM
[14] = biological target: Bcr/Abl fusion protein (Homo sapiens) (UniProt P00519+P11274); assay: Inhibition of Bcr-Abl at 10 uM; type: protein assay
Chain of Bcr/Abl fusion protein (Homo sapiens) (P00519 whole entry, looked up, the tested form may be a part): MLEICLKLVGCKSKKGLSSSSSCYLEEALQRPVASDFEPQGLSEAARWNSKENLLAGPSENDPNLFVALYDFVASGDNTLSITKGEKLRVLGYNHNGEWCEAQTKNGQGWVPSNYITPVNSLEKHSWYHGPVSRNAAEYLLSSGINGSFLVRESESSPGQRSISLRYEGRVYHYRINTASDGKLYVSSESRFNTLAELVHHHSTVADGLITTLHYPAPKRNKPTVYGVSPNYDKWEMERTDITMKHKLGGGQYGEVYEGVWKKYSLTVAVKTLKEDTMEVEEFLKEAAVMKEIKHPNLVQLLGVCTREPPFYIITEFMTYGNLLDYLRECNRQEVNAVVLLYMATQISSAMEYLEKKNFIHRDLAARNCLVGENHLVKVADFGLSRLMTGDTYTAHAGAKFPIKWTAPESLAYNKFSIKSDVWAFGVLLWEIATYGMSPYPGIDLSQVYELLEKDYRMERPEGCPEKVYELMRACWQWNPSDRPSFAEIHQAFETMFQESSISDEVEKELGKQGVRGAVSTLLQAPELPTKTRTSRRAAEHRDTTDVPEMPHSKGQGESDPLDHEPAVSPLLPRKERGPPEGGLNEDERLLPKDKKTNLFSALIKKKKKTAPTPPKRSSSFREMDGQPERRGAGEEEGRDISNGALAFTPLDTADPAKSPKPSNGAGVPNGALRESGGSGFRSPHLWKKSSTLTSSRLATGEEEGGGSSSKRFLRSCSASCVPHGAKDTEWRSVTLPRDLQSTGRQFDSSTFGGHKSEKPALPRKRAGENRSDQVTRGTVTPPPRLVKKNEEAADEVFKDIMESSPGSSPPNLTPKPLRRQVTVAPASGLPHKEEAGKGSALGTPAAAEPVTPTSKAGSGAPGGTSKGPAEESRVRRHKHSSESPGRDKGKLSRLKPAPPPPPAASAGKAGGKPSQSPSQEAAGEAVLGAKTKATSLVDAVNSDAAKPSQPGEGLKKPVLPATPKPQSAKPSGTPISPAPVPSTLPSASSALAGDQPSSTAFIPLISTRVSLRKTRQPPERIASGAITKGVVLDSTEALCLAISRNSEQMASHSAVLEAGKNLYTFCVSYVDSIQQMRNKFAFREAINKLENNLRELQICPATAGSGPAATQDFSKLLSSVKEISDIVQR
Chain of Bcr/Abl fusion protein (Homo sapiens) (P11274 whole entry, looked up, the tested form may be a part): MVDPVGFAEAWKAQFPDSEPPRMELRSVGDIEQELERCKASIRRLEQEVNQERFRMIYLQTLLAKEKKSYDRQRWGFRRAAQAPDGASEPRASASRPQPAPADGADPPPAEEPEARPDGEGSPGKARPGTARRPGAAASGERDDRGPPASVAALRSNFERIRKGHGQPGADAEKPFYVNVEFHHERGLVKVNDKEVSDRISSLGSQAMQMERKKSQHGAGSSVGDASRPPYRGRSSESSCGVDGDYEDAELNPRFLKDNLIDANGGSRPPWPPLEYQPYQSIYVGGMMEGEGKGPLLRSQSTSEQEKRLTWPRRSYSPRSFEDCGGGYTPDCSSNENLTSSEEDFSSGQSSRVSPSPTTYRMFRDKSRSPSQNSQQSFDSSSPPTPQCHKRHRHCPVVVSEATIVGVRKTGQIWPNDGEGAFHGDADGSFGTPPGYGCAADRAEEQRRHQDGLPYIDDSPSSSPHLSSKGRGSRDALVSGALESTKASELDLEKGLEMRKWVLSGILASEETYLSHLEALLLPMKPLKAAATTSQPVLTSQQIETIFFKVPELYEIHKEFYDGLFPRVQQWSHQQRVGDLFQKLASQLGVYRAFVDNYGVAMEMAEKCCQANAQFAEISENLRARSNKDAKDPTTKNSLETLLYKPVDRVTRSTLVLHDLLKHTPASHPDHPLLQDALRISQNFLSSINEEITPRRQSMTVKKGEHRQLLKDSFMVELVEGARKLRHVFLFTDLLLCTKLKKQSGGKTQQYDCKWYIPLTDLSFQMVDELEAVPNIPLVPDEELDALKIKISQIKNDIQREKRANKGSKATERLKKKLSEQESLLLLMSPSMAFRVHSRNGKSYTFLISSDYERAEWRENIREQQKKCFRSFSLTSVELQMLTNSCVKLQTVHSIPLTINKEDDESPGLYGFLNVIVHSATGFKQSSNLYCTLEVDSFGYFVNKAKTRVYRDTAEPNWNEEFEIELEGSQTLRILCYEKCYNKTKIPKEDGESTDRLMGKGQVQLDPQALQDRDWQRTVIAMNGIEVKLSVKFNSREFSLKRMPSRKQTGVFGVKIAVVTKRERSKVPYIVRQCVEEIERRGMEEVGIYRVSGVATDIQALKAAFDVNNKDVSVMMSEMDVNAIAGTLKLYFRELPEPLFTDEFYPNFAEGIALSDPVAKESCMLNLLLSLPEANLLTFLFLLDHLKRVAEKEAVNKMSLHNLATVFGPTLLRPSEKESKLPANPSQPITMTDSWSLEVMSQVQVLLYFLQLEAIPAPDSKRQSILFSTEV

[15] = Inhibition of Bcr-Abl T315 mutant at 10 uM
[16] = biological target: Cyclin-dependent kinase 1 (Homo sapiens) (UniProt P06493); assay: Inhibition of Cdk1 at 10 uM
[17] = biological target: Cyclin-dependent kinase 2 (Homo sapiens) (UniProt P24941); assay: Inhibition of Cdk2 at 10 uM
[18] = biological target: Proto-oncogene tyrosine-protein kinase Src (Homo sapiens) (UniProt P12931); assay: Inhibition of Src at 10 uM
[19] = biological target: T2, Aurora kinase A (Homo sapiens) (UniProt O14965); assay: Inhibition of Aurora A at 10 uM
T2 sequence (whole entry): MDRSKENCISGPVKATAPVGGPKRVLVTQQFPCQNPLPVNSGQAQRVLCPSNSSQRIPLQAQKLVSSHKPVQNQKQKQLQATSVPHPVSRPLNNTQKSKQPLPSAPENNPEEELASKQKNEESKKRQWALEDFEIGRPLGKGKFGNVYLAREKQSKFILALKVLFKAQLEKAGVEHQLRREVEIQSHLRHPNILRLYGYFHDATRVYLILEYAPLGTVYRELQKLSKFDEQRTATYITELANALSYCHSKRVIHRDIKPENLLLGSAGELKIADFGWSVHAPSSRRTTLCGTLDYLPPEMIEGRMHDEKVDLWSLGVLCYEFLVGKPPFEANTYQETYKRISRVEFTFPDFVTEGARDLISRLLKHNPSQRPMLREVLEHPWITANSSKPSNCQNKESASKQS

[20] = biological target: Aurora kinase B (Homo sapiens) (UniProt Q96GD4); assay: Inhibition of Aurora B at 10 uM
[21] = biological target: Serine/threonine-protein kinase PLK1 (Homo sapiens) (UniProt P53350); assay: Inhibition of Plk1 at 10 uM

SMILES | IC50 [1] | IC50 [2] | inhibition [4] | inhibition [5] | inhibition [6] | inhibition [7] | inhibition [8] | inhibition [9] | inhibition [10] | inhibition [11] | inhibition [12] | inhibition [13] | inhibition [14] | inhibition [15] | inhibition [16] | inhibition [17] | inhibition [18] | inhibition [19] | inhibition [20] | inhibition [21] | other results
FC(F)(F)Oc1ccc(-n2cc(-c3ccccc3NCc3ccncc3)nn2)cc1 | 1.22 µM | 1.13 µM | < 30% | < 30% | < 30% | < 30% | < 30% | < 30% | < 30% | < 30% | < 30% | < 30% | < 30% | < 30% | < 30% | < 30% | < 30% | < 30% | < 30% | < 30% | IC50 [3]: 3.11 µM
O=C(Nc1cccc(C(F)(F)F)c1)c1nn[nH]c1NCc1ccncc1 | 5 µM |  |  |  |  |  |  |  |  |  |  |  |  |  |  |  |  |  |  |  | Activity [3]: inactive
FC(F)(F)c1cccc(-n2cc(-c3ccccc3NCc3ccccn3)nn2)c1 | > 10 µM | > 10 µM | < 30% | < 30% | < 30% | < 30% | < 30% | < 30% | < 30% | < 30% | < 30% | < 30% | < 30% | < 30% | < 30% | < 30% | < 30% | < 30% | < 30% | < 30% | IC50 [3]: > 10 µM
O=C(Nc1ccc(C(F)(F)F)cc1)c1[nH]nnc1NCc1ccncc1 | > 10 µM | > 10 µM |  |  |  |  |  |  |  |  |  |  |  |  |  |  |  |  |  |  | 
Fc1ccc(CNc2ccccc2-c2cn(-c3cccc(Cl)c3)nn2)cc1F |  |  | < 30% | < 30% | < 30% | < 30% | < 30% | < 30% | < 30% | < 30% | < 30% | < 30% | < 30% | < 30% | < 30% | < 30% | < 30% | < 30% | < 30% | < 30% | 
O=C(Nc1cccc(Cl)c1)c1nn[nH]c1NCc1ccncc1 | 5 µM |  |  |  |  |  |  |  |  |  |  |  |  |  |  |  |  |  |  |  | Activity [3]: inactive
O=C(Nc1ccc(Cl)cc1)c1nn[nH]c1NCc1ccncc1 | > 10 µM | > 10 µM |  |  |  |  |  |  |  |  |  |  |  |  |  |  |  |  |  |  | 

Now from value to compound, other results behind:

IC50 [1] | IC50 [2] | inhibition [4] | inhibition [5] | inhibition [6] | inhibition [7] | inhibition [8] | inhibition [9] | inhibition [10] | inhibition [11] | inhibition [12] | inhibition [13] | inhibition [14] | inhibition [15] | inhibition [16] | inhibition [17] | inhibition [18] | inhibition [19] | inhibition [20] | inhibition [21] | SMILES | other results
0.77 µM | 0.64 µM | < 30% | < 30% | < 30% | < 30% | < 30% | < 30% | < 30% | < 30% | < 30% | < 30% | < 30% | < 30% | < 30% | < 30% | < 30% | < 30% | < 30% | < 30% | c1ccc(-c2cn(-c3ccc4ccccc4n3)nn2)c(NCc2ccncc2)c1 | IC50 [3]: 1.19 µM
0.16 µM | 0.21 µM | < 30% | < 30% | < 30% | < 30% | < 30% | < 30% | < 30% | < 30% | < 30% | < 30% | < 30% | < 30% | < 30% | < 30% | < 30% | < 30% | < 30% | < 30% | FC(F)(F)c1cccc(-n2cc(-c3ccccc3NCc3ccnc4ccccc34)nn2)c1 | IC50 [3]: 0.31 µM
0.39 µM | 0.13 µM | < 30% | < 30% | < 30% | < 30% | < 30% | < 30% | < 30% | < 30% | < 30% | < 30% | < 30% | < 30% | < 30% | < 30% | < 30% | < 30% | < 30% | < 30% | Clc1ccc(-n2cc(-c3ccccc3NCc3ccncc3)nn2)cc1 | IC50 [3]: 0.27 µM
0.63 µM | 0.65 µM | < 30% | < 30% | < 30% | < 30% | < 30% | < 30% | < 30% | < 30% | < 30% | < 30% | < 30% | < 30% | < 30% | < 30% | < 30% | < 30% | < 30% | < 30% | Clc1ccc(-n2cc(-c3ccccc3NCc3ccncc3)nn2)cc1Cl | IC50 [3]: 1.47 µM
0.44 µM | 0.51 µM | < 30% | < 30% | < 30% | < 30% | < 30% | < 30% | < 30% | < 30% | < 30% | < 30% | < 30% | < 30% | < 30% | < 30% | < 30% | < 30% | < 30% | < 30% | FC(F)(F)c1cc(-n2cc(-c3ccccc3NCc3ccncc3)nn2)ccc1Cl | IC50 [3]: 0.78 µM
0.14 µM | 0.11 µM | < 30% | < 30% | < 30% | < 30% | < 30% | < 30% | < 30% | < 30% | < 30% | < 30% | < 30% | < 30% | < 30% | < 30% | < 30% | < 30% | < 30% | < 30% | Cc1ccc(-n2cc(-c3ccccc3NCc3ccncc3)nn2)cc1C(F)(F)F | IC50 [3]: 0.18 µM
0.68 µM | 0.65 µM | < 30% | < 30% | < 30% | < 30% | < 30% | < 30% | < 30% | < 30% | < 30% | < 30% | < 30% | < 30% | < 30% | < 30% | < 30% | < 30% | < 30% | < 30% | c1ccc(-c2cn(-c3ccc4[nH]ncc4c3)nn2)c(NCc2ccncc2)c1 | IC50 [3]: 2.33 µM
0.59 µM | 0.66 µM | < 30% | < 30% | < 30% | < 30% | < 30% | < 30% | < 30% | < 30% | < 30% | < 30% | < 30% | < 30% | < 30% | < 30% | < 30% | < 30% | < 30% | < 30% | FC(F)(F)c1ccc(-n2cc(-c3ccccc3NCc3ccncc3)nn2)cc1 | IC50 [3]: 1.92 µM
